Shown are actives, neighbours in structure and some others; about 1.8% of the full set was active somewhere.
APJ agonist: activates the human apelin receptor APJ; P35414; CHO-K1 APJ PathHunter beta-arrestin, luminescence; 0% DMSO wells, 100% apelin; activation, % at 20 µM; 330,000 compounds, 0.11% hits; AID 2520;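 active = activation more than six SD over the plate average, tested at 20 µM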
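Assay system: CHO-K1 cells stably expressing ProLink-tagged human APJ and arrestin–beta-gal acceptor. Compound dosing: 20 µM single point, 1% DMSO. Times: 16-18 h seeding, 90 min dark compound exposure, 60 min detection. Detection: beta-gal luminescence. Evaluation: APJ–arrestin association signal. Controls: negative DMSO alone, positive Apelin-13 at 10 nM.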
B2AR ag: human beta-2 adrenergic receptor agonism by FAP. 340,000 compounds, 0.43% hits. P07550. Am2.2-beta2AR cells, FAP receptor internalization, flow cytometry. response, % (no concentration beside the values);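 active = response above a set limit, near 3 SD of response in nonfluorescent compounds, cut at about 42% in these data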
Target sequence (P07550 whole entry, looked up): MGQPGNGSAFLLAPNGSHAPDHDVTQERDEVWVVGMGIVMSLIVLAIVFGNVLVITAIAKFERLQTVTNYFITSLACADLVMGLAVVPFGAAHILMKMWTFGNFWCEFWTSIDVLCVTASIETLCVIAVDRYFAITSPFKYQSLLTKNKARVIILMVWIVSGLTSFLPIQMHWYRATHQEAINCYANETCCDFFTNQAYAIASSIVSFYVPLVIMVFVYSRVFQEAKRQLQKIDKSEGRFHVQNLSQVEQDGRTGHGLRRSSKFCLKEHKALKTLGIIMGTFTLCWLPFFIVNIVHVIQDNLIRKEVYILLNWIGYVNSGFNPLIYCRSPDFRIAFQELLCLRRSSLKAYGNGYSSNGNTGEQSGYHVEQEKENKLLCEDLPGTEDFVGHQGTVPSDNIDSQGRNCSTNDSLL
APJ antag: antagonists of human APJ apelin receptor; inhibition, % at 20 µM; P35414; CHO-K1 APJ beta-arrestin complementation, luminescence; 330,000 compounds, 0.32% hits;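 active = inhibition above about 40% at 20 µM, limit read from the data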;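 also: cells challenged with 10 nM apelin-13 agonist together with compound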
CXCR6 block: inhibitors of human CXCR6 receptor; CHO-K1 PathHunter CXCR6 beta-arrestin, luminescence; inhibition, % at 20 µM; 360,000 compounds, 0.36% hits; AID 602244; in the data active = inhibition above about 34%, passing the limit was not always enough;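 also: antagonist mode with CXCL16 agonist at 10 nM final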
EBI2 antag: EBI2 (human) antagonism. EBI2 beta-arrestin recruitment, luminescence, 7a,25-OHC stimulated. inhibition, % at 5 µM. 360,000 compounds, 0.81% hits. P32249. AID 651636; in the data active = inhibition above about 38%;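 also: enzyme fragment complementation signal reports receptor beta-arrestin coupling in cells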
CCR6 antagonist: antagonists of human CCR6 receptor | 340,000 compounds, 0.49% hits | CHO-K1 CCR6 PathHunter beta-arrestin, luminescence, CCL20-stimulated | AID 493098 | P51684 | inhibition, % at 20 µM;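 active = compounds whose inhibition of the agonist-driven luminescence signal at 20 µM reaches about 50%, limit read from the data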;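 also: cells stimulated with CCL20 at 14 nM final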
EBI2 antag conf: EBI2 (human) antagonism, single concentration confirmation; shares compounds with EBI2 antag; EBI2 beta-arrestin luminescence, 7a,25-OHC antagonism; inhibition, % at 5 µM; 2,400 compounds, 29% hits; AID 651997;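 active = inhibition of at least 50%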
EBI2 agonist: EBI2 agonism counter-screen; shares compounds with EBI2 antag; EBI2-expressing cells, agonist mode, luminescence, 60 min; 0% vehicle, 100% 7α,25-dihydroxycholesterol control; activation, % at 5 µM; 2,400 tested, under 10 active; AID 652000;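 active = activation of at least 50%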
bGal cs: counter-screen for EBI2 antagonists: E. coli beta-galactosidase inhibition. shares compounds with EBI2 antag. purified beta-galactosidase, luminescent Galacton Star, 15 min. inhibition, % at 5 µM. 2,400 compounds, 1% hits. AID 652176;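 active = replicate-average signal at least 3 plate SD below neutral wells, shown as high inhibition, flagging enzyme-inhibiting false positives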;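 also: higher means stronger loss of beta-gal luminescence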
Hits are given with their value.

Screening Cc1ccc(CNC(=O)/C=C/c2ccc(S(=O)(=O)NCc3ccco3)cc2)cc1 returned APJ agonist inactive, B2AR ag inactive, APJ antag inactive, CXCR6 block inactive, EBI2 antag 44.5, CCR6 antagonist inactive, EBI2 antag conf inactive, EBI2 agonist inactive and bGal cs inactive.
`CCCCn1nnnc1C(c1ccccc1OC(F)(F)F)N1CCN(C/C=C/c2ccccc2)CC1` (centres undefined) gave CXCR6 block inactive, EBI2 antag 68, EBI2 antag conf 58, EBI2 agonist inactive and bGal cs inactive.
For O=c1oc(-c2cccc(Cl)c2)nc2c1cnn2-c1ccccc1 the results were APJ agonist inactive, B2AR ag inactive, APJ antag inactive, CXCR6 block inactive, EBI2 antag inactive and CCR6 antagonist inactive.
Screening CC1CCCCN1C(=O)c1ccc(C(=O)Nc2ccc(F)cc2)cc1 (centres undefined) returned APJ agonist inactive, B2AR ag inactive, APJ antag inactive, CXCR6 block inactive, EBI2 antag 52, CCR6 antagonist inactive, EBI2 antag conf inactive, EBI2 agonist inactive and bGal cs inactive.
Screening COc1cccc(CN2CCN(C(=O)c3ccc(-c4ccccc4)cc3)CC2)c1OC returned APJ agonist inactive, B2AR ag inactive, APJ antag inactive, CXCR6 block inactive, EBI2 antag 65, CCR6 antagonist inactive, EBI2 antag conf inactive, EBI2 agonist inactive and bGal cs inactive.
Cc1ccc(NC(=O)c2sc(Cl)nc2C)c(C)c1 was read as APJ agonist inactive, B2AR ag inactive, APJ antag inactive, CXCR6 block inactive, EBI2 antag inactive and CCR6 antagonist inactive.
Screening O=C(c1cc2cc(Br)ccc2o1)N1CCCCC1 returned APJ agonist inactive, B2AR ag inactive, APJ antag inactive, CXCR6 block inactive, EBI2 antag 57.5, CCR6 antagonist inactive, EBI2 antag conf inactive, EBI2 agonist inactive and bGal cs inactive.
`Cc1c(NC(=O)c2cccc(NC(=O)Cc3ccc(F)cc3)c2)c(=O)n(-c2ccccc2)n1C` gave APJ agonist inactive, B2AR ag inactive, APJ antag inactive, CXCR6 block inactive, EBI2 antag inactive and CCR6 antagonist inactive.
`COC(C(=O)N/N=C(\C)c1ccc(C(C)(C)C)cc1)c1ccccc1` (centres undefined) gave APJ agonist inactive, B2AR ag inactive, APJ antag inactive, CXCR6 block inactive, EBI2 antag 65, CCR6 antagonist inactive, EBI2 antag conf inactive, EBI2 agonist inactive and bGal cs inactive.
For COc1ccc(OC)c(CN2C(=O)CSCC2(C)C(=O)Nc2c(C)cccc2C)c1 (centres undefined) the results were EBI2 antag inactive.
Screening O=CN1CCN(C(=O)c2cc3cc(Cl)ccc3[nH]2)CC1 returned APJ agonist inactive, B2AR ag inactive, APJ antag inactive, CXCR6 block inactive, EBI2 antag 59, CCR6 antagonist inactive, EBI2 antag conf inactive, EBI2 agonist inactive and bGal cs inactive.
COc1ccccc1N=Cc1nc(-c2ccccc2)oc1OC(C)=O was read as APJ agonist inactive, B2AR ag inactive, APJ antag inactive, CXCR6 block inactive, EBI2 antag inactive and CCR6 antagonist inactive.
COc1ccc(CN2C(=O)C(CC(=O)NC3CCCC3)CC(C(=O)N(C)C)=C2C)cc1 (centres undefined) was read as CXCR6 block inactive and EBI2 antag inactive.
For C=C1[C@@H](OC(C)=O)CC[C@]2(C)[C@@H]1C[C@@H]1C[C@H](OC(C)=O)C(C)=C([C@@H](OC(C)=O)[C@@H]2OC(C)=O)C1(C)C the results were APJ agonist inactive, B2AR ag inactive, APJ antag inactive, CXCR6 block inactive, EBI2 antag inactive and CCR6 antagonist inactive.
O=C(NCCc1ccc(Cl)cc1)C1CCN(S(=O)(=O)N2CCCCC2)CC1 was read as APJ agonist inactive, B2AR ag inactive, APJ antag inactive, CXCR6 block inactive, EBI2 antag 44, CCR6 antagonist inactive, EBI2 antag conf inactive, EBI2 agonist inactive and bGal cs inactive.
For CCCCCCCCCC1NC(C(=O)O)Cc2c1[nH]c1ccccc21 (centres undefined) the results were CXCR6 block inactive and EBI2 antag inactive.
`O=C(NCc1ccc(Cl)cc1)c1ccc(S(=O)(=O)N2CCCCC2)cc1` gave APJ agonist inactive, B2AR ag inactive, APJ antag inactive, CXCR6 block inactive, EBI2 antag 49, CCR6 antagonist inactive, EBI2 antag conf inactive, EBI2 agonist inactive and bGal cs inactive.
COc1cccc(CNCCc2c[nH]c3ccccc23)c1OCc1ccc(F)cc1 was read as APJ agonist inactive, B2AR ag inactive, APJ antag inactive, CXCR6 block inactive, EBI2 antag inactive and CCR6 antagonist inactive.
c1ccc(N(c2ccccc2)c2nc(N3CCCC3)nc(-n3ccnc3)n2)cc1 was read as APJ agonist inactive, B2AR ag inactive, APJ antag inactive, CXCR6 block inactive, EBI2 antag 40, CCR6 antagonist inactive, EBI2 antag conf inactive, EBI2 agonist inactive and bGal cs inactive.
CC(=O)N1c2ccc(S(=O)(=O)NCC3CCC(C(=O)NCc4ccc(C)cc4)CC3)cc2CC1C (centres undefined) was read as APJ agonist inactive, B2AR ag inactive, APJ antag inactive, CXCR6 block inactive, EBI2 antag 57.1, CCR6 antagonist inactive, EBI2 antag conf inactive, EBI2 agonist inactive and bGal cs inactive.
`O=C(NN=Cc1c(O)ccc2ccccc12)c1ccc2c(c1)OCO2` gave APJ agonist inactive, B2AR ag inactive, APJ antag inactive, CXCR6 block inactive, EBI2 antag inactive and CCR6 antagonist inactive.
CCOC(=O)c1c(CN2CCNCC2)nc2ccc(Cl)cc2c1-c1ccccc1 was read as B2AR ag inactive, CXCR6 block inactive, EBI2 antag inactive and CCR6 antagonist inactive.
For Cc1nc(N2CCN(Cc3ccc4c(c3)OCO4)CC2)c2cc(-c3ccccc3)sc2n1 the results were APJ agonist inactive, B2AR ag inactive, APJ antag inactive, CXCR6 block inactive, EBI2 antag 38.4, CCR6 antagonist inactive, EBI2 antag conf inactive, EBI2 agonist inactive and bGal cs inactive.

Screens: PubChem, several laboratories
